pIC50: −log10 of the molar value. Active and inactive are the calls of the source. No cut-off for these calls is given here.
Tests used:
Leishmania donovani [1] = experiment: Antileishmanial activity against Leishmania donovani MHOM/IN/80/Dd8 promastigotes harboring luciferase reporter gene after 48 hrs by MTT assay; format: functional, organism-based; settings: for pIC50: MHOM/IN/80/Dd8, 48 h
Summary of the method: (§1)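 Luciferase-expressing L. donovani Dd8 promastigotes were grown at 24 °C in M199 with 10% heat-inactivated FBS and G418 20 μg/mL. They were exposed to a range of concentrations for 48 h, and viability was read by MTT absorbance as percent of untreated control. IC50 was from dose–response; n = 3 independent experiments done in replicate.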

[2] = Toxicity in BALB/c mouse infected with Leishmania donovani MHOM/IN/80/Dd8 promastigotes assessed as death at 12.5 to 200 mg/kg, ip administered once daily for 5 days measured up to 7 days post dose; format: organism-based; settings: in vivo
Summary of the method: (§2)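 BALB/c mice (20 ± 2 g) were infected by tail-vein injection of 2 × 10^7 stationary-phase promastigotes. At day 15 they received ip doses in 8% DMSO/PBS for 5 consecutive days and were killed at day 7 post-treatment. Survival, general health and body weight were monitored; 5 mice per group.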

Leishmania donovani [3] = experiment: Antileishmanial activity against Leishmania donovani MHOM/IN/80/Dd8 promastigotes harboring luciferase reporter gene after 48 hrs by MTT assay relative to control; format: functional; summary of the method: as §1
Leishmania donovani [4] = experiment: Antileishmanial activity against Leishmania donovani MHOM/IN/80/Dd8 promastigotes infected in BALB/c mouse assessed as reduction in parasite load in liver at 50 mg/kg, ip administered once daily for 5 days measured 7 days post dose by giemsa staining-based assay relative to control; format: functional; design: scale not given: the % may be the effect or the level left
Summary of the method: (§3)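 Hamster-passaged strain was transformed to promastigotes. Stationary-phase cells (2 × 10^7 in 0.2 mL PBS) were injected into the tail vein of BALB/c mice. From day 15 post-infection, mice received compound ip in 8% DMSO in PBS for 5 consecutive days, 5 mice per group. Mice were killed day 7 post-treatment. Liver and spleen burden was read from Giemsa-stained stamp smears as LDU.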

Leishmania donovani [5] = experiment: Antileishmanial activity against Leishmania donovani MHOM/IN/80/Dd8 amastigotes harboring luciferase reporter gene infected in mouse J774 cells after 48 hrs by Steady-Glo luminescence assay; format: functional, organism-based; settings: for pIC50: MHOM/IN/80/Dd8, J774, 48 h
Summary of the method: (§4)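 Infection of J774 macrophages with L. donovani Dd8 promastigotes at a 1:8 cell:parasite ratio. Compounds were diluted 2-fold in RPMI over 3.125–100 μM final and applied for 48 h. Amastigote inhibition was read by luciferase (RLU) or by Giemsa count of amastigotes per 100 macrophages. IC50 was from dose–response; n = 3 independent experiments done in replicate.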

Leishmania donovani [6] = experiment: Antileishmanial activity against Leishmania donovani MHOM/IN/80/Dd8 amastigotes harboring luciferase reporter gene infected in mouse J774 cells at 100 uM by Giemsa staining-based microscopic assay; format: functional, organism-based; summary of the method: as §4
Leishmania donovani [7] = experiment: Antileishmanial activity against Leishmania donovani MHOM/IN/80/Dd8 promastigotes infected in BALB/c mouse assessed as reduction in parasite load in liver at 200 mg/kg, ip administered once daily for 5 days measured 7 days post dose by giemsa staining-based assay relative to control; format: functional; design: scale not given: the % may be the effect or the level left; summary of the method: as §3
[8] = Stability of the compound in simulated gastric fluid assessed as parent compound remaining measured after 2 hrs by UPLC analysis; format: ADME; settings: read-out: Stability
Summary of the method: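 Compound incubated 2 h in simulated gastric fluid (pH 1.2) […] or in simulated intestinal fluid (pH 6.5) […]; the percentage of intact compound remaining was reported.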

[9] = Toxicity in BALB/c mouse infected with Leishmania donovani MHOM/IN/80/Dd8 promastigotes assessed as effect on health at 12.5 to 200 mg/kg, ip administered once daily for 5 days measured up to 7 days post dose; format: organism-based; settings: in vivo; summary of the method: as §2
Leishmania donovani [10] = experiment: (§5) Induction of apoptosis in Leishmania donovani MHOM/IN/80/Dd8 promastigotes assessed as increase in meta-caspase activity at 50 uM using BOC-GRR-AMC as substrate preincubated for 1 hr followed by substrate addition and measured after 2 hrs by fluorometric assay relative to control; format: functional
Summary of the method: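 Log-phase promastigotes treated with 50 μM for 24 and 48 h, with or without 1 h pretreatment with antipain (1 μM) or zVAD-fmk (100 μM). Vehicle control was 0.1% DMSO. Metacaspase activity in cell lysates measured with fluorogenic BOC-GRR-AMC, given as relative fluorescence units per mg protein.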

[11] = Cmax in BALB/c mouse at 50 mg/kg, po administered via gavage by LC-MS/MS analysis; format: ADME, organism-based; design: dose 50 mg/kg, route oral; settings: in vivo
Leishmania donovani [12] = experiment: Antileishmanial activity against Leishmania donovani MHOM/IN/80/Dd8 amastigotes harboring luciferase reporter gene infected in mouse J774 cells assessed as stimulation of host immunity by measuring change in IL12 level at 50 uM after 48 hrs by ELISA; format: functional, organism-based
Summary of the method: (§6)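 Infected J774 macrophages (24 h infection) were treated with 50 μM compound for 48 h. Culture supernatants were assayed by ELISA for TNF-α and IL-12 (Th1) and for TGF-β and IL-10 (Th2), compared with infected untreated cells.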

[13] = Elimination rate constant in BALB/c mouse at 50 mg/kg, po administered via gavage by LC-MS/MS analysis; format: ADME, organism-based; settings: in vivo
[14] = Apparent volume of distribution in BALB/c mouse at 50 mg/kg, po administered via gavage by LC-MS/MS analysis; format: ADME, organism-based; settings: in vivo
Leishmania donovani [15] = experiment: Antileishmanial activity against Leishmania donovani MHOM/IN/80/Dd8 amastigotes harboring luciferase reporter gene infected in mouse J774 cells assessed as stimulation of host immunity by measuring change in IL10 level at 50 uM after 48 hrs by ELISA; format: functional, organism-based; summary of the method: as §6
[16] = Tmax in BALB/c mouse at 50 mg/kg, po administered via gavage by LC-MS/MS analysis; format: ADME, organism-based; settings: in vivo
Leishmania donovani [17] = experiment: Antileishmanial activity against Leishmania donovani MHOM/IN/80/Dd8 promastigotes infected in BALB/c mouse assessed as reduction in parasite load in spleen at 25 mg/kg, ip administered once daily for 5 days measured 7 days post dose by giemsa staining-based assay relative to control; format: functional; design: scale not given: the % may be the effect or the level left; summary of the method: as §3
Leishmania donovani [18] = experiment: Induction of apoptosis in Leishmania donovani MHOM/IN/80/Dd8 promastigotes assessed as late apoptotic cells at 50 uM measured after 24 hrs by Annexin V-FITC/propidium iodide staining based assay (reference value: 0.46%); format: functional
Leishmania donovani [19] = experiment: Antileishmanial activity against Leishmania donovani MHOM/IN/80/Dd8 amastigotes harboring luciferase reporter gene infected in mouse J774 cells assessed as stimulation of host immunity by measuring change in TNFalpha level at 50 uM after 48 hrs by ELISA; format: functional, organism-based; summary of the method: as §6
Leishmania donovani [20] = experiment: as §5, with “hrs in presence of caspase inhibitor zVAD-fmk” for “hrs”, “assay” for “assay relative to control”; format: functional, organism-based
Summary of the method: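 Log-phase promastigotes were pretreated for 1 h with antipain (1 μM) or zVAD-fmk (100 μM), then exposed to 50 μM compound or 0.1% DMSO. Metacaspase activity in lysates was read with fluorogenic BOC-GRR-AMC and expressed as RFU per mg protein.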

Leishmania donovani [21] = experiment: Induction of reactive oxygen species generation in Leishmania donovani MHOM/IN/80/Dd8 promastigotes at 50 uM measured after 12 hrs by H2DCFDA probe-based flow cytometry (reference value: 7%); format: functional

Cc1cc(-c2cccc(OCCn3c([N+](=O)[O-])cnc3C)c2)nc2ccccc12
inhibition (Leishmania donovani [1]): Dose-dependent effect
pIC50 (Leishmania donovani [1]): 5.03
Activity [2]: Non-Toxic
Imax (Leishmania donovani [3]): >93%
Activity (Leishmania donovani [4]): >50%
inhibition (Leishmania donovani [5]): Dose-dependent effect
pIC50 (Leishmania donovani [5]): 5.01
inhibition (Leishmania donovani [6]): Active
Activity (Leishmania donovani [7]): 55.5%
remaining at 2 h [8]: 84.7%
Activity [9]: Non-Toxic

Cc1cc(-c2ccc(OCCn3c([N+](=O)[O-])cnc3C)cc2)nc2ccccc12
fold change (FC) (Leishmania donovani [10]): 3.8
Cmax [11]: 6860 ng/mL
inhibition (Leishmania donovani [1]): Dose-dependent effect
pIC50 (Leishmania donovani [1]): 5.28
Activity [2]: Non-Toxic
Activity (Leishmania donovani [12]): inactive
Imax (Leishmania donovani [3]): >93%
k el [13]: 4.72e-05 s⁻¹
Activity (Leishmania donovani [4]): >82.3%
inhibition (Leishmania donovani [5]): Dose-dependent effect
pIC50 (Leishmania donovani [5]): 5.43
inhibition (Leishmania donovani [6]): Active
Vd(app) [14]: 15.98 L/kg
Activity (Leishmania donovani [15]): inactive
Tmax [16]: 45 min
Activity (Leishmania donovani [17]): >62%
Activity (Leishmania donovani [18]): 48.14%
Activity (Leishmania donovani [7]): 82.7%
Activity (Leishmania donovani [19]): inactive
remaining at 2 h [8]: 83.6%
Activity [9]: Non-Toxic
inhibition (Leishmania donovani [20]): Active
Activity (Leishmania donovani [21]): 31.61%

From ChEMBL document CHEMBL4396890, “Synthesis, Biological Evaluation, Structure-Activity Relationship, and Mechanism of Action Studies of Quinoline-Metronidazole Derivatives Against Experimental Visceral Leishmaniasis” (J Med Chem, 2019)
